Our source for the inhibition values is ChEMBL document CHEMBL1165965, “Synthesis and structure-activity relationships of 1,2,3,4-tetrahydropyrido[2,3-b]pyrazines as potent and selective inhibitors of the anaplastic lymphoma kinase” (Bioorg Med Chem, 2010).

Some results are limits rather than exact numbers.

The target of assay [1] is Serine/threonine-protein kinase SBK1 (Homo sapiens) (UniProt Q52WX2). In words: Inhibition of SBK1 at 1 uM.
Assay [2] has as its target T1, Epidermal growth factor receptor (Homo sapiens) (UniProt P04626+P00533+Q15303+P21860). Nature of the assay: Inhibition of EGFR L747-S752del, P753S mutant at 1 uM. It counts as protein assay. Summed up: (§1)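 Single-concentration screen using Ambit Bioscience KINOMEscan technology across a panel of 250–400 kinases. Per-kinase inhibition from this screen was summarized as S(90), the fraction of kinases inhibited by more than 90%.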

The target of assay [3] is Tyrosine-protein kinase Lyn (Homo sapiens) (UniProt P07948). Nature of the assay: Inhibition of LYN at 1 uM. The method, boiled down:
(§2)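 Single-concentration screen on the Ambit KINOMEscan platform, run against a panel of 250–400 kinases. Per-kinase inhibition was also summarized as S(90), the fraction of kinases inhibited by more than 90%.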

Assay [4] concerns the target T2, Rhodopsin kinase GRK7 (Homo sapiens) (UniProt Q8WTQ7).
T2 sequence (whole entry): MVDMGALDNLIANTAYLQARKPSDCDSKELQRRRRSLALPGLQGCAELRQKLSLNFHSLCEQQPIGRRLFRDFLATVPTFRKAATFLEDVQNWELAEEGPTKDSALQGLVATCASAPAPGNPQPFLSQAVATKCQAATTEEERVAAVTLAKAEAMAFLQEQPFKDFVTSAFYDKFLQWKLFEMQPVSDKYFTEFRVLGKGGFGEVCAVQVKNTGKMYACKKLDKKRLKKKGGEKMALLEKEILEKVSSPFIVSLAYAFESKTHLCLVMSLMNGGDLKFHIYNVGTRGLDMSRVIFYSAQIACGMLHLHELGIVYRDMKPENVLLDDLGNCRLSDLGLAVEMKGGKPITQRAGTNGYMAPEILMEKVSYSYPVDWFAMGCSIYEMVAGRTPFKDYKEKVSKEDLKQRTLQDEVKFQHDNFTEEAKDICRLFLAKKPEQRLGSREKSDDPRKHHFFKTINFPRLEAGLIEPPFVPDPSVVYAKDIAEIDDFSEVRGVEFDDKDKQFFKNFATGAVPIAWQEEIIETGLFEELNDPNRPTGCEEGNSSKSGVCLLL
In words: Inhibition of GRK7 at 1 uM.

Assay [5] addresses Cyclin-dependent kinase 16 (Homo sapiens) (UniProt Q00536). In words: Inhibition of PCTK1 at 1 uM.
Assay [6] has as its target T1, Epidermal growth factor receptor (Homo sapiens). In words: Inhibition of EGFR L747-E749del, A750P mutant at 1 uM. It counts as protein assay. Summed up:
as §1

For assay [7], the target named is Fibroblast growth factor receptor 3 (Homo sapiens) (UniProt P22607). Nature of the assay: Inhibition of FGFR3 at 1 uM. The method, boiled down: as §2
Sequence of Fibroblast growth factor receptor 3 (Homo sapiens) (P22607 23-806 limits assumed): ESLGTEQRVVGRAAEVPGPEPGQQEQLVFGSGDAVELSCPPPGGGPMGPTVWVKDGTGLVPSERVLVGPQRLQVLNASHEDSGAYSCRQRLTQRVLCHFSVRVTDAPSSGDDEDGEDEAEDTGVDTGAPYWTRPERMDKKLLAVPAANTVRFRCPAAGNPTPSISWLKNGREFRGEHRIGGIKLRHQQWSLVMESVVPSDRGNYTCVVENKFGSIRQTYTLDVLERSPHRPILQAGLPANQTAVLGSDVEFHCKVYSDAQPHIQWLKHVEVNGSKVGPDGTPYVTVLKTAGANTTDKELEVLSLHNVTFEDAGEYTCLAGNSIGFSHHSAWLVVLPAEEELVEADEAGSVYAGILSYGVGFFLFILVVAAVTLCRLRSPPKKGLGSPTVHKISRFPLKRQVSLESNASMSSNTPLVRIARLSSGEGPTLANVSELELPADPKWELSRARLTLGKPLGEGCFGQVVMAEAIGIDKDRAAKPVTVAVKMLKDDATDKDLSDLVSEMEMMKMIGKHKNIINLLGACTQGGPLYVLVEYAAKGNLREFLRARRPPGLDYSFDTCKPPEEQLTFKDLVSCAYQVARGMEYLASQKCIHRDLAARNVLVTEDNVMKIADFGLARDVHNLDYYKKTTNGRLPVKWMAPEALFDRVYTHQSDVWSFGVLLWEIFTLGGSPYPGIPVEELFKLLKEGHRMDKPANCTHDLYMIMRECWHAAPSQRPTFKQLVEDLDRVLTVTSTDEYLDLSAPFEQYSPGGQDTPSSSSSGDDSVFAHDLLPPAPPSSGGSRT
Assay [8] deals with Insulin receptor-related protein (Homo sapiens) (UniProt P14616). In words: Inhibition of INSRR at 1 uM. The method, boiled down:
as §2

For assay [9], the target named is Aurora kinase B (Homo sapiens) (UniProt Q96GD4). Nature of the assay: Inhibition of AURKB at 1 uM. Summed up: (§3)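 Ambit KINOMEscan screen at a single concentration across a 250–400 kinase panel, recorded as percent inhibition. Selectivity was expressed as S(90), the fraction of kinases inhibited >90%.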
The target of assay [10] is Serine/threonine-protein kinase 16 (Homo sapiens) (UniProt O75716). Nature of the assay: Inhibition of STK16 at 1 uM.
Sequence of Serine/threonine-protein kinase 16 (Homo sapiens) (O75716 whole entry): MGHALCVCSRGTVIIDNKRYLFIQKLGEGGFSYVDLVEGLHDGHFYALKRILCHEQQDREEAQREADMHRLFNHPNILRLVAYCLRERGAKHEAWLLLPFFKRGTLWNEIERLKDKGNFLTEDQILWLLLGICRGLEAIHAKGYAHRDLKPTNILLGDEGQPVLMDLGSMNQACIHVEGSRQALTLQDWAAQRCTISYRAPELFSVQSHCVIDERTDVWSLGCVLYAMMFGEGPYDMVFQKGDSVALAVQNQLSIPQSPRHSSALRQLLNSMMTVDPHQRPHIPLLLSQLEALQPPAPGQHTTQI
In assay [11] the target is Glycogen synthase kinase-3 alpha (Homo sapiens) (UniProt P49840). Nature of the assay: Inhibition of GSK3A at 1 uM. The method, boiled down: as §2
Sequence of Glycogen synthase kinase-3 alpha (Homo sapiens) (P49840 2-483 limits assumed): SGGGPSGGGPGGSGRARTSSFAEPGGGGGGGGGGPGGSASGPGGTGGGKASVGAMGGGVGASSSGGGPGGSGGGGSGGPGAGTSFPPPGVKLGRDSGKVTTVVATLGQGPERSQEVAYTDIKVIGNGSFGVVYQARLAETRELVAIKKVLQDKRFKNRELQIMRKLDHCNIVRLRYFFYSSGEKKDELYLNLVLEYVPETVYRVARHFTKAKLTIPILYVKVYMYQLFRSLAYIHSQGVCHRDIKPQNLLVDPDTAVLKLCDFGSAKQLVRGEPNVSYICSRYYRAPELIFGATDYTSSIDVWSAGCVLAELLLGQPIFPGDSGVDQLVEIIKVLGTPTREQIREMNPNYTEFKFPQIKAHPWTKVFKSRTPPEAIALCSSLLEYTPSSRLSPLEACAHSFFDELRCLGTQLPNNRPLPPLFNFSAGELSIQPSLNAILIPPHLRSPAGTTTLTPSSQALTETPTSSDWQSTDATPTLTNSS
Assay [12] concerns Tyrosine-protein kinase ABL1 (Homo sapiens), P00519 [T315I]. Nature of the assay: Inhibition of ABL1 T315I mutant at 1 uM. The method, boiled down: as §3
Assay [13] has as its target Proto-oncogene tyrosine-protein kinase receptor Ret (Homo sapiens) (UniProt P07949). Nature of the assay: Inhibition of RET at 1 uM.
For assay [14], the target named is Rho-associated protein kinase 1 (Homo sapiens) (UniProt Q13464). Nature of the assay: Inhibition of ROCK1 at 1 uM.
Assay [15] concerns the target Tyrosine-protein kinase JAK1 (Homo sapiens) (UniProt P23458). Nature of the assay: Inhibition of JAK1 JH2 pseudokinase domain at 1 uM. Summed up:
as §2

Assay [16] deals with T3, Serine/threonine-protein kinase TBK1 (Homo sapiens) (UniProt Q9UHD2).
T3 sequence (whole entry): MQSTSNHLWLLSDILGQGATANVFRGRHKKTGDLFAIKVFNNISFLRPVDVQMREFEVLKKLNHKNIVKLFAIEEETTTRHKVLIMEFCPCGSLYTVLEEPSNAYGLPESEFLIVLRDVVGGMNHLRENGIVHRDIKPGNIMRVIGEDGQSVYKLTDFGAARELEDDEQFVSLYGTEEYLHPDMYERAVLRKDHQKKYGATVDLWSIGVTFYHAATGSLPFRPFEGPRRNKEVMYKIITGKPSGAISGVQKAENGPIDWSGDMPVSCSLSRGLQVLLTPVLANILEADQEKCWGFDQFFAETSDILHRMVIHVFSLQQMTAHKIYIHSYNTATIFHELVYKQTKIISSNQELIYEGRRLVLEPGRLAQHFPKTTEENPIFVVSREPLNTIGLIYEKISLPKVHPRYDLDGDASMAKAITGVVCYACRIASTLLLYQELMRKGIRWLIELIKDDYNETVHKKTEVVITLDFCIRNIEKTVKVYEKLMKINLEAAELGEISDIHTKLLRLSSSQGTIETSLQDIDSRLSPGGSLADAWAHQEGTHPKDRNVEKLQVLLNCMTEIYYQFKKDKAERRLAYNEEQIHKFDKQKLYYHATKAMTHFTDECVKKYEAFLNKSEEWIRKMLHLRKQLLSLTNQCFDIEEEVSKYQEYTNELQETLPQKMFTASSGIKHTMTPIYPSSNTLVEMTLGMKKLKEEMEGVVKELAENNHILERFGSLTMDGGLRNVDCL
In words: Inhibition of TBK1 at 1 uM.

Assay [17] deals with Death-associated protein kinase 3 (Homo sapiens) (UniProt O43293). In words: Inhibition of DAPK3 at 1 uM. Summed up:
as §1

Assay [18] has as its target Casein kinase I isoform gamma-2 (Homo sapiens) (UniProt P78368). In words: Inhibition of CSNK1G2 at 1 uM. The method, boiled down:
as §1

Assay [19] deals with Tyrosine-protein kinase Fes/Fps (Homo sapiens) (UniProt P07332). In words: Inhibition of FES at 1 uM. The method, boiled down:
as §1

In assay [20] the target is T1, Epidermal growth factor receptor (Homo sapiens). Nature of the assay: Inhibition of EGFR E746-A750del mutant at 1 uM. It counts as protein assay. Summed up: as §1
In assay [21] the target is Casein kinase I isoform gamma-3 (Homo sapiens) (UniProt Q9Y6M4). Nature of the assay: Inhibition of CSNK1G3 at 1 uM. Summed up: as §1
Sequence of Casein kinase I isoform gamma-3 (Homo sapiens) (Q9Y6M4 whole entry, looked up, canonical isoform): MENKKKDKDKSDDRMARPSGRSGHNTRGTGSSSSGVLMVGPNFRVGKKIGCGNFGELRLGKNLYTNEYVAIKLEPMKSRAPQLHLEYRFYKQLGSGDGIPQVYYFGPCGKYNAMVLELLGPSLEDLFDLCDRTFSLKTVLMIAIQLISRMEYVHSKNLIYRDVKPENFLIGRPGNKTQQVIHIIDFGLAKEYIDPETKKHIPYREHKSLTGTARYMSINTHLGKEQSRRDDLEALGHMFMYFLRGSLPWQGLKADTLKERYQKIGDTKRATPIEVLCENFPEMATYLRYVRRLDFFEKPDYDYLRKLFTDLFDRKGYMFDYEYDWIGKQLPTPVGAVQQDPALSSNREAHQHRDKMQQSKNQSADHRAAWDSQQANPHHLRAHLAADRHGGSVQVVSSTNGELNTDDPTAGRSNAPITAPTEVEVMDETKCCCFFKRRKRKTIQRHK
Assay [22] deals with Insulin-like growth factor 1 receptor (Homo sapiens) (UniProt P08069). Nature of the assay: Inhibition of IGF1R at 1 uM. Summed up:
as §2

For assay [23], the system named is Tyrosine-protein kinase ABL1 (Homo sapiens), P00519 [H396P]. In words: Inhibition of ABL1 H396P mutant at 1 uM. Summed up: as §3

Sequence of Proto-oncogene tyrosine-protein kinase receptor Ret (Homo sapiens) (P07949 whole entry): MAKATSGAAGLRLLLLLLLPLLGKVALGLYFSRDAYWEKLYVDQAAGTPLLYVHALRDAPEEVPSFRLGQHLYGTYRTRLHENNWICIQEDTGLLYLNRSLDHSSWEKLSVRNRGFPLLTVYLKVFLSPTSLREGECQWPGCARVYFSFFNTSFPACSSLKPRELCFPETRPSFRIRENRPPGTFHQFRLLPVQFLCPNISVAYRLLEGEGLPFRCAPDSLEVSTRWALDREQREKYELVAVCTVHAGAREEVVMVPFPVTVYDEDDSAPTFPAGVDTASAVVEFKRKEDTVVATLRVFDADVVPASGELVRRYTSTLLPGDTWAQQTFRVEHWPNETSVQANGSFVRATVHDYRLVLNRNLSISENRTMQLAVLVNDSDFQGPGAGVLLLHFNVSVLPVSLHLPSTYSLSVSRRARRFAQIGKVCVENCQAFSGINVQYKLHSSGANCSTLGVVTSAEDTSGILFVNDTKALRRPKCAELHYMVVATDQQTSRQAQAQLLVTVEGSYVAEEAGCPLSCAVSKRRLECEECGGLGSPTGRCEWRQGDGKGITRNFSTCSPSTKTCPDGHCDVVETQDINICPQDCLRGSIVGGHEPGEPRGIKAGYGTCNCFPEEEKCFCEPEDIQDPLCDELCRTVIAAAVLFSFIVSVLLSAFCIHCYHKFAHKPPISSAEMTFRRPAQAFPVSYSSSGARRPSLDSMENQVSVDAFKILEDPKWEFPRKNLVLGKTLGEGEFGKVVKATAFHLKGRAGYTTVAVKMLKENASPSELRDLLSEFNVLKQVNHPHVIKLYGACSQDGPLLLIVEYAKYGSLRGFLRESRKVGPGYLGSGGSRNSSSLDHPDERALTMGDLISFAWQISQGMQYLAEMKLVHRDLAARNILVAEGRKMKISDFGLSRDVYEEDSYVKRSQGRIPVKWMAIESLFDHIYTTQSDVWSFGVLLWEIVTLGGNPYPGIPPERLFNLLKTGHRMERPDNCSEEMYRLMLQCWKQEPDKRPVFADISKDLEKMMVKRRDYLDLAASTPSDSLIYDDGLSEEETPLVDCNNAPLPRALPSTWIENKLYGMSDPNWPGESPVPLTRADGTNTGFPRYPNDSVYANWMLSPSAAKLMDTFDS
Sequence of Insulin receptor-related protein (Homo sapiens) (P14616 27-742 limits assumed): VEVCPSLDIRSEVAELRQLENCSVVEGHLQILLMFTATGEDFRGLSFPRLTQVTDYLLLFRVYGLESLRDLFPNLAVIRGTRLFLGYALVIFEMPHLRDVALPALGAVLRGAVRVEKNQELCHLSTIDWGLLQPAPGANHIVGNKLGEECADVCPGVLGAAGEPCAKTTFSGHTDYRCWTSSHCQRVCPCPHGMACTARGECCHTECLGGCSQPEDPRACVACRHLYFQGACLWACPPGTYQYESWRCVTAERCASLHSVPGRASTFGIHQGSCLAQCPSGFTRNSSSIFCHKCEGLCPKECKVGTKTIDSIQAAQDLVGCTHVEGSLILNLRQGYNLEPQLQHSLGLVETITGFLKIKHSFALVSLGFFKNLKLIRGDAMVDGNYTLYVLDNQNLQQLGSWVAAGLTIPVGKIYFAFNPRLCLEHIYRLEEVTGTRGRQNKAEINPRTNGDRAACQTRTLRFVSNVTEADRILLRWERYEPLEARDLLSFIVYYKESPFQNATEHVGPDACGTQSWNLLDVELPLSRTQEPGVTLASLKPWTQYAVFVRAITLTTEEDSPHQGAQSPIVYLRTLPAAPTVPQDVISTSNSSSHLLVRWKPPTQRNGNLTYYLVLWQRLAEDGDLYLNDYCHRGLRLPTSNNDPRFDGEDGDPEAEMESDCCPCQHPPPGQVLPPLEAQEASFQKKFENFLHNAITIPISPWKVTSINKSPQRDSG
Sequence of Insulin receptor-related protein (Homo sapiens) (P14616 747-1297 limits assumed): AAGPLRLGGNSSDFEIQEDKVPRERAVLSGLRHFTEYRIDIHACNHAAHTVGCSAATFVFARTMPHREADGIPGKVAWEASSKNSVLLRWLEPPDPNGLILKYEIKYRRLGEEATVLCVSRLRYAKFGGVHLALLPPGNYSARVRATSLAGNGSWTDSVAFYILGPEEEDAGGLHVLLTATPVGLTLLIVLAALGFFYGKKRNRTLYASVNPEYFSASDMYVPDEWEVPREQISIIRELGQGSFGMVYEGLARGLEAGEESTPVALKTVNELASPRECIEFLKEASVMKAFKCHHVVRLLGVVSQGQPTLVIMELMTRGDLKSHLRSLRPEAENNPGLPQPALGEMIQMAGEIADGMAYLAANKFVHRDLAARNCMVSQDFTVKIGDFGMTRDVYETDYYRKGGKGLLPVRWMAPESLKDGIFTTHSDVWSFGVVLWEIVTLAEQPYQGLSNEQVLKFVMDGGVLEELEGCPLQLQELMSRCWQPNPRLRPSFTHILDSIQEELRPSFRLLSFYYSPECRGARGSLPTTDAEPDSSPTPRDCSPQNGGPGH
Sequence of Death-associated protein kinase 3 (Homo sapiens) (O43293 whole entry, looked up): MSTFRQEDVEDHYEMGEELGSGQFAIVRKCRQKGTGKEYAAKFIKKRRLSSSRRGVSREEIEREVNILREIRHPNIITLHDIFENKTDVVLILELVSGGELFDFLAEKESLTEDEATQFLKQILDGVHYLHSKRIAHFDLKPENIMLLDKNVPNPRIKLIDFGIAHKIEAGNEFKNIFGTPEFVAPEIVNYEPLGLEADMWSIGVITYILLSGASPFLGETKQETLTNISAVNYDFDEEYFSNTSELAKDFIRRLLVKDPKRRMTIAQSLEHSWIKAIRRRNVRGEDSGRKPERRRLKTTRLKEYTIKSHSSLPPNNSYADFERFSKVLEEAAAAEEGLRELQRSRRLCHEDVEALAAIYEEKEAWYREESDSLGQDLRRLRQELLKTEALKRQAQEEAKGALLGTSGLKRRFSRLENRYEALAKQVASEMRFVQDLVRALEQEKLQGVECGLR

With `FC(F)(F)c1ccc(Cl)cc1CN1CCNc2ncc(-c3ccnc(N4CCNCC4)c3)cc21`, the inhibition (as a rule, the percentage by which the read-out fell short of the control) in assay [1] is less than 50%; in [2] it was less than 50%; in assay [3], less than 50%; in assay [4], 67%; in [5], less than 50%; in assay [6] it was less than 50%. For the same compound, the inhibition in assay [7] was less than 50%; in [8], less than 50%; in assay [9], 76%; in assay [10], less than 50%; in assay [11] it was less than 50%; in assay [12], less than 50%. For the same compound, the inhibition is 77% in [13]; less than 50% in assay [14]; less than 50% in assay [15]; less than 50% in assay [16]; less than 50% in [17]; less than 50% in assay [18]. For the same compound, the inhibition in assay [19], in assay [20], in [21], in assay [22] and in assay [23] was less than 50% in each case.

Consider `CN1CCN(c2ccc(-c3cnc4c(c3)N(Cc3cc(F)ccc3F)CCN4)cn2)CC1`, for which the inhibition in assay [1], in assay [2], in assay [3], in assay [4], in assay [5] and in assay [6] was less than 50% throughout. Further, the inhibition was less than 50% in assay [7]; less than 50% in assay [8]; less than 50% in [9]; less than 50% in assay [10]; less than 50% in assay [11]; 80.4% in assay [12]. Moreover, the inhibition in assay [13], in assay [14], in [15], in assay [16], in assay [17] and in [18] was less than 50% each time. Also, the inhibition in [19] is less than 50%; in assay [20], less than 50%; in assay [21], less than 50%; in assay [22], less than 50%; in [23] it was 58.5%.

Turning to `O=C(O)c1ccc(-c2cnc3c(c2)N(Cc2cc(Cl)ccc2C(F)(F)F)CCN3)cc1`, the inhibition in assay [2], in assay [3], in assay [5], in [6], in assay [7] and in [8] was less than 50% throughout. Further, the inhibition in assay [9], in [10], in assay [11], in assay [13], in assay [15] and in assay [17] was less than 50% each time. Also, the inhibition in assay [18], in assay [19], in [20], in assay [21], in assay [22] and in assay [23] was less than 50% throughout.

`COC1CCN(C(=O)c2ccc(-c3cnc4c(c3)N(Cc3cc(Cl)ccc3C(F)(F)F)CCN4)cc2)CC1`: the inhibition in [2], in assay [3], in [5], in assay [6], in [7] and in [8] was less than 50% each time. Further, the inhibition in assay [9], in [10], in assay [11], in [12], in [13] and in assay [15] was less than 50% throughout. The inhibition in [17], in assay [18], in assay [19], in [20], in assay [21] and in assay [22] was less than 50% in each case. Also, the inhibition in assay [23] was less than 50%.

For the compound `O=C(c1ccc(-c2cnc3c(c2)N(Cc2cc(Cl)ccc2C(F)(F)F)CCN3)cc1)N1CCC(N2CCCC2)CC1`, the inhibition in assay [2], in assay [3], in assay [5], in [6], in assay [7] and in [8] was less than 50% throughout. The inhibition in [9] is less than 50%; in [10] it was less than 50%; in assay [11], less than 50%; in assay [12] it was 83.2%; in assay [13], less than 50%; in assay [15] it was less than 50%. Further, the inhibition in [17], in [18], in assay [19], in assay [20], in assay [21] and in [22] was less than 50% in each case. In [23], this compound displayed an inhibition of less than 50%.

On to `O=C(c1ccc(-c2cnc3c(c2)N(Cc2cc(Cl)ccc2C(F)(F)F)CCN3)cc1)N1CCCCC1`, for which the inhibition in assay [2], in [3], in assay [5], in assay [6], in [7] and in assay [8] was less than 50% in each case. The inhibition in [9], in assay [10], in [11], in [12], in assay [13] and in [15] was less than 50% throughout. The inhibition in assay [17], in assay [18], in assay [19], in assay [20], in [21] and in assay [22] was less than 50% in each case. In addition, the inhibition in assay [23] was less than 50%.
